# Screening data (PubChem)
# Rows were chosen to be rich in hits. Some 1.3% of all compounds tested hit in one or more screens of this group.
# MLL AF4-AF9 inh: MLL-AF4/AF9 protein interaction inhibition. P42568. inhibition, % at 10 µM. AlphaScreen, biotin-AF4 peptide binding to FLAG-AF9. 0.47% of 350,000 active. AID 651704;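 active means every replicate reaching a set inhibition limit, whatever the replicate mean, cut at about 25% in these data; inconclusive means mean inhibition reaches that limit but some replicates miss it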;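 further: 0% = plate neutral control median and 100% = total signal loss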
# XiGFP reactiv: reactivates the inactive X chromosome in mouse fibroblasts; XiGFP mouse fibroblasts, % GFP-positive cells imaging, 3 d; cells co-treated with 5-aza-dC sensitizer; scaled so ellipticine positive control = 100%; activation, % at 7.58 µM; 0.055% of 360,000 active; AID 743238;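 active means mean normalized replicate activation at least 10% and every replicate at or above 10%; inconclusive means only one of the two criteria met; inactive means mean below 10% and not all replicates reach 10%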;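 further: 0% = median of on-plate neutral control wells and 100% = ellipticine 6 µM median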
#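 Material: XiGFP fibroblasts, SV40-immortalized. Buffer or medium: DMEM plus 5-aza-dC sensitizer. Compound: single concentration per compound, delivered by pin transfer. Times: 3 days compound exposure. Controls: ellipticine 6 µM.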
# CASP6 VEID inh: blocks human caspase-6 cleavage activity; 0.53% of 350,000 active; inhibition, % at 12.5 µM; purified caspase-6, Z-VEID-R110 cleavage fluorescence; P55212;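 active means mean inhibition across replicates at least about 35%, with every replicate also reaching that limit, limit read from the data; inconclusive means only one of the two criteria met; inactive means neither criterion met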;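 further: 0% = median of neutral control wells and 100% = no fluorescence left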
# RAD54 inh: blocks human RAD54 Holliday junction branch migration | AID 602329 | inhibition, % at 10.4 µM | Q92698 | FAM/BHQ fluorescence | 0.14% of 360,000 active;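 active means mean normalized replicate activity at least 40 and at least half of replicates scoring 40 or more; inconclusive means only one of the two criteria met; inactive means mean below 40 and under half of replicates reaching 40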;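 further: 0% = median of neutral control wells and 100% = median of positive control wells; inhibitors cause a drop in the FAM fluorescence signal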
# Target sequence (Q92698 whole entry, looked up): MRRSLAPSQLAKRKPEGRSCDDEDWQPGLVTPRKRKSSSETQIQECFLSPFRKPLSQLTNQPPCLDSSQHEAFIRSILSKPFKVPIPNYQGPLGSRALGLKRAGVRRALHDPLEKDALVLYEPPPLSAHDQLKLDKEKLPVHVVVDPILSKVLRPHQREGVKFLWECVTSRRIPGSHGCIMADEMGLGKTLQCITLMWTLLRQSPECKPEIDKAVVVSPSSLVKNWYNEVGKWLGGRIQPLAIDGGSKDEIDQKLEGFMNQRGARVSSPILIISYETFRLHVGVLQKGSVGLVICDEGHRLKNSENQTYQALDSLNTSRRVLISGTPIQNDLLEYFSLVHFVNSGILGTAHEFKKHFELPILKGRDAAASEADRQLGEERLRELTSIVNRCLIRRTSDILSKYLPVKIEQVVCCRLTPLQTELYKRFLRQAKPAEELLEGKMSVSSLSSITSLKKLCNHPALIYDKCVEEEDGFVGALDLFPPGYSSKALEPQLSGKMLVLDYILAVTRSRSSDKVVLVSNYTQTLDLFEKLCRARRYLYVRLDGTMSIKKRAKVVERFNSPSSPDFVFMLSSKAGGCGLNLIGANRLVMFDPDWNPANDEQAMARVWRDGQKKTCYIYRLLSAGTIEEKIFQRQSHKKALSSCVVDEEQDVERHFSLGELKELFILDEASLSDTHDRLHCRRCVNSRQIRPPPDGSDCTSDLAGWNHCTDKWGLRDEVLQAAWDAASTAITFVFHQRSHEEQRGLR
# RAD52 inh: RAD52 (human) annealing inhibition | 0.46% of 360,000 active | inhibition, % at 18.7 µM | AID 651710 | P43351 | recombinant RAD52 DNA annealing, FRET fluorescence;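 active means every replicate showing at least 50% inhibition; inconclusive means mean inhibition at least 50% but not in every replicate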
# S100A4 inh HTS: inhibitors of human S100A4 binding to myosin IIA peptide. P26447. S100A4/TAMRA-MyoIIA peptide fluorescence polarization. inhibition, % at 10.7 µM. 0.14% of 360,000 active;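 active means mean inhibition of at least 70% across replicates, with every replicate also reaching that level; inconclusive means mean inhibition reaches 70% but some replicates fall short; inactive means mean inhibition below 70%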
#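 Test system: S100A4 monomer protein. Medium: HEPES buffer with Ca2+, pH 7.2. Reagent: fluorescent myosin IIA peptide, 5 nM. Compound dosing: single-point compound testing. Timing: 5 min between mix addition and reading. Benchmarks: DMSO neutral and TFP positive wells.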
# Alpha interfer: interferes with the AlphaScreen assay signal; AID 720494; AC50, µM (top dose mostly 12 µM), without a hit: at the top dose activity change, negative = inhibition; 45% of 530 active; AlphaScreen interference counter-screen, signal luminescence; shares compounds with MLL AF4-AF9 inh; cut-off not given, nearly all actives have AC50 up to about 14 µM
# RAD52 DNA ctr: DNA binding artifact in RAD52 counter-screen. shares compounds with RAD52 inh. Salmon sperm DNA/acridine orange FP displacement. AC50, µM. 8% of 1,000 active. AID 652128;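 active means fitted half-maximal concentration for signal loss at or below twice the highest dose tested, in every separate run, actives reach about 64 µM in these data; inconclusive means runs disagree, or flat partial signal loss, or poor fit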
# CASP1 counter: caspase-1 (human) inhibition counter-screen. shares compounds with CASP6 VEID inh. purified caspase-1, Z-YVAD-R110 cleavage fluorescence. activity change, negative = inhibition, % at 35 µM. 100 tested, under 10 active. AID 743289;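 active means compounds lowering fluorescence whose fitted half-maximal concentration is no more than twice their top tested dose; inconclusive means flat fit with 30 to 70% inhibition, or poor fit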
# An asterisk follows results filed as active; i = inactive; ? = inconclusive; . = no result shown; ! = not active in a repeat.
SMILES,MLL AF4-AF9 inh,XiGFP reactiv,CASP6 VEID inh,RAD54 inh,RAD52 inh,S100A4 inh HTS,RAD52 DNA ctr,others
Nc1ccc(CC(N)c2csc(Nc3ncccn3)n2)cc1 (stereo not drawn),14,0,-5,19,87*,-22,i,
COC(=O)[C@H]1[C@H](CO)[C@H]2Cn3c(ccc(/C=C/c4ccccc4)c3=O)[C@@H]1N2C(=O)C1CC1,-9,1,3,1,16,0,.,
O=C(O)[C@H]1[C@H](CO)[C@H]2Cn3c(ccc(-c4ccc(F)cc4)c3=O)[C@@H]1N2CC1CCCC1,-3,0,0,.,-4,0,.,
C[C@]12CCC3C(CC[C@H]4C[C@@H](O)CC[C@]34C)C1CC[C@@H]2OC(=O)[C@H](N)CCCCN (stereo partly drawn),7,0,-72,66*,97*,-4,i,
NC(N)=N/N=C/c1ccc(N(c2ccccc2)c2ccccc2)cc1,-28,0,63*,0,89*,3,i,
Cc1ccc2c(C)c3ccc4ccccc4c3c[n+]2c1,1,1,-11,.,93*,-5,13µM*,
O=C1NC(=O)C2(CCCc3ccc(N(CCCl)CCCl)cc32)N1 (stereo not drawn),7,0,3,1,2,-7,.,
COc1cc2c(ccc3c4cc(OC)c(OC)cc4c[n+](C)c23)cc1O,-3,0,-26,.,97*,-2,21µM*,
COc1cc2c(cc1OC)-c1c(OC)c(OC)cc3c1[C@H](C2)N(C)CC3,10,0,58*,91*,76*,5,i,CASP1 counter=3
O=C(O)C[C@@H]1CC[C@H]2NC[C@H](O)COC[C@@H]2O1,-3,0,3,3,-4,9,.,
COc1ccc(-c2ccc3n(c2=O)C[C@H]2[C@H](CO)[C@@H](C(=O)O)[C@@H]3N2C(=O)c2ccccc2F)cc1,-2,0,-2,0,-1,-23,.,
O=c1[nH]c2ccccc2n1C1CCN(C(c2nnnn2C2CCCCC2)C2CC2)CC1 (stereo not drawn),36*,0,3,-2,-3,6,.,Alpha interfer=-11%
CCN(CC)c1ccc(CN(C)CCc2ccc(OC)c(OC)c2)cc1,.,.,.,9,.,.,.,
COc1ccc(CC2=NCCc3cc(OC)c(OC)cc32)cc1OC,-1,0,.,42,57*,-1,i,
NC1(C(=O)O)CCCc2ccc(N(CCCl)CCCl)cc21 (stereo not drawn),10,0,-13,3,61*,1,i,
Cc1c(P(=S)(c2ccccc2)c2ccccc2)[n+]2ccccc2n1C,66*!,0,-271,18,97*!,1,i,Alpha interfer=-14%
NC(N)=Nc1ccc2[nH]c3c(c2c1)C[C@@]1(O)[C@H]2Cc4ccc(O)c5c4[C@@]1(CCN2CC1CC1)C3O5 (stereo partly drawn),.,.,-18,35,53*,-1,i,
CCC1CN2CCc3cc(OC)c(OC)cc3C2CC1CC1NCCc2c1[nH]c1ccc(O)cc21 (stereo not drawn),?,0,-10,.,9,-7,.,Alpha interfer=-26%
COC(=O)[C@@H]1[C@@H](CO)[C@@H]2Cn3c(cccc3=O)[C@H]1N2Cc1nccs1,-2,0,-1,0,-1,0,.,
COc1ccc(-c2ccc([C@H]3[C@@H](CO)N4CCCCN(C(=O)Cc5ccccc5)C[C@@H]34)cc2)cc1,0,0,-4,9,-41,5,.,
O=C(O)[C@@H]1[C@@H](CO)[C@@H]2Cn3c(ccc(-c4cncnc4)c3=O)[C@H]1N2C(=O)NC1CCCC1,-2,0,0,-2,-2,10,.,
CN1CCN(c2ccc(N)cc2Cl)CC1,88*,0,-42,.,85*,-1,39µM*,Alpha interfer=5.4µM*
CN1CCN(c2ccc(Cl)cc2N)CC1,0,0,-12,.,1,4,.,
CCN(CCCl)c1cc(CN(C)C)cc(NC(=O)c2ccc(C(=O)Nc3cc(CN(C)C)cc(N(CC)CCCl)c3)cc2)c1,70*,0,-101,.,105*,-3,?,Alpha interfer=2.5µM*
C[C@@H]1CN([C@@H](C)CO)C(=O)c2c(c3ccccc3n2C)-c2ccccc2CO[C@H]1CN(C)C(=O)Oc1ccccc1,11,0,-1,.,-8,7,.,
SMILES,MLL AF4-AF9 inh,XiGFP reactiv,CASP6 VEID inh,RAD54 inh,RAD52 inh,S100A4 inh HTS,RAD52 DNA ctr,others
C/C=C/c1ccc([C@H]2[C@@H](CO)N3CCCCN(C(=O)Cc4ccncc4)C[C@@H]23)cc1,-8,0,-2,-12,-4,-1,.,
CSCCC(c1nnnn1C1CCCCC1)N1CCC(n2c(=O)[nH]c3ccccc32)CC1 (stereo not drawn),34*,0,1,6,1,0,.,Alpha interfer=-18%
COc1ccc(/C=N\N=C(N)N)cc1,-2,0,-3,.,0,-1,.,
O=C(Cc1ccncc1)N1CCCCN2[C@H](CO)[C@H](c3ccc(C#Cc4ccccc4F)cc3)[C@H]2C1,-2,0,2,0,-151,-12,.,
COCC#Cc1ccc([C@@H]2[C@@H](CO)N3CCCCN(C(=O)Cc4ccccn4)C[C@@H]23)cc1,-6,0,-3,1,-8,-31,.,
COc1ccc2c(c1OC)CN1CCc3cc4c(cc3[C@H]1C2)OCO4,.,.,.,36,.,.,.,
Cc1[nH]c2ccc(O)cc2c1CCN,32*,0,.,2,81*,5,i,
